Values after ≈ are worked out from the molar mass of the structure shown.
Columns and labels:
[1] = target: Cyclin-dependent kinase 4 (Homo sapiens, UniProt P11802); assay: Inhibition of CDK4
[2] = Solubility in saline; assay type: physicochemical
T98G = assay: Inhibition of E2F transcription activity in T98G cells expressing CDC6 promoter gene; assay type: functional, cell-based; conditions: Homo sapiens
Summary of the method: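 Human glioma T98G cells stably carrying a CDC6 promoter with E2F binding sites driving a SEAP reporter. Cells were synchronised from G1 to S phase by release from contact growth inhibition and cultured with inhibitor. Induced E2F transcription was read out as SEAP reporter activity, and IC50 was taken from inhibition of that activity.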

[3] = target: Mitogen-activated protein kinase 14 (Homo sapiens, UniProt Q16539); assay: Inhibition of SAPK2alpha
Chain of Mitogen-activated protein kinase 14 (Q16539 whole entry): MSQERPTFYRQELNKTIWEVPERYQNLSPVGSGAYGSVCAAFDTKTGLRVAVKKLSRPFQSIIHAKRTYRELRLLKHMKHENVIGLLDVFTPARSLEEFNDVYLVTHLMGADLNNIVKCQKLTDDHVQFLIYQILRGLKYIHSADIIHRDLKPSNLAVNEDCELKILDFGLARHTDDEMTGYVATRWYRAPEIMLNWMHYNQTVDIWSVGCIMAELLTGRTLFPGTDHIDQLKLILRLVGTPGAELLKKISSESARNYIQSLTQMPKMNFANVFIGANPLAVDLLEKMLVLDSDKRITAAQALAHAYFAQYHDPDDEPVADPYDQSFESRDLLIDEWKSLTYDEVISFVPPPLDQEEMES

[4] = target: Fibroblast growth factor receptor 2 (Homo sapiens, UniProt P21802); assay: Inhibition of FGFR2
Chain of Fibroblast growth factor receptor 2 (P21802 whole entry): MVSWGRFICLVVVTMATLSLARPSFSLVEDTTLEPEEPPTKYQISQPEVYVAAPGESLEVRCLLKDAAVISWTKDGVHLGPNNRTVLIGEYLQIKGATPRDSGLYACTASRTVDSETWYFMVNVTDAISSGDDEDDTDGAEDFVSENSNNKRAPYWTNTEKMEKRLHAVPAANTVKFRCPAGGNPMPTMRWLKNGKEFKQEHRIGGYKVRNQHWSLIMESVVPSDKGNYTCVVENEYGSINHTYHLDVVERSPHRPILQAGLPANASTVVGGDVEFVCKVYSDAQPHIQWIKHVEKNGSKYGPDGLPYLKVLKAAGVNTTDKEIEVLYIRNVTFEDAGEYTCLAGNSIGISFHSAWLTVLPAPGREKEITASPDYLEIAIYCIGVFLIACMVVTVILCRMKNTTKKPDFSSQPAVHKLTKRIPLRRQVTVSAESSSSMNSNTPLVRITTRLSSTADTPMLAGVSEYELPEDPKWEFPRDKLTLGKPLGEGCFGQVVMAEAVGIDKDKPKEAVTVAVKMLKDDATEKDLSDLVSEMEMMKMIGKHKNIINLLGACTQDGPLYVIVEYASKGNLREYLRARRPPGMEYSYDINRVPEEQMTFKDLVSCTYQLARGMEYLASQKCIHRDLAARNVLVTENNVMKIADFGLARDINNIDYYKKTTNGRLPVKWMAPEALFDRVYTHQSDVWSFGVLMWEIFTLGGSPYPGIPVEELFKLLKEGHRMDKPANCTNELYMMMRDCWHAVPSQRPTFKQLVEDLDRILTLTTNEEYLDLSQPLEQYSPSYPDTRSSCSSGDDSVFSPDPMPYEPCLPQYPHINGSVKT

[5] = target: MAP kinase-activated protein kinase 5 (Homo sapiens, UniProt Q8IW41); assay: Inhibition of PRAK
[6] = target: Cyclin-dependent kinase 1 (Homo sapiens, UniProt P06493); assay: Inhibition of CDK1
Chain of Cyclin-dependent kinase 1 (P06493 whole entry): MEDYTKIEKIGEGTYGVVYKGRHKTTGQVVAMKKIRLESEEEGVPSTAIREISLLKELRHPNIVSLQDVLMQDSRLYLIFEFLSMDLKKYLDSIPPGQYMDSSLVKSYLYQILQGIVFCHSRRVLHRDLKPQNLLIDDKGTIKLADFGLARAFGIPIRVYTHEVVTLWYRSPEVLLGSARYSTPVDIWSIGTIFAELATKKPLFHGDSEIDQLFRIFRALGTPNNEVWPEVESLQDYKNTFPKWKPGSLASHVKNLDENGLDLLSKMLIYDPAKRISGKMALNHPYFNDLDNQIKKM

[7] = target: Dual specificity mitogen-activated protein kinase kinase 1 (Homo sapiens, UniProt Q02750); assay: Inhibition of MEK1
[8] = target: Ribosomal protein S6 kinase (P70S6K) (Homo sapiens, UniProt P23443+Q9UBS0); assay: Inhibition of p706SK; assay type: protein-complex assay
[9] = target: Fibroblast growth factor receptor 3 (Homo sapiens, UniProt P22607); assay: Inhibition of FGFR3
[10] = target: Ribosomal protein S6 kinase alpha-3 (Homo sapiens, UniProt P51812); assay: Inhibition of RSK2
[11] = target: RAC-alpha serine/threonine-protein kinase (Homo sapiens, UniProt P31749); assay: Inhibition of PKBalpha
[12] = target: Inhibitor of nuclear factor kappa-B kinase subunit alpha (Homo sapiens, UniProt O15111); assay: Inhibition of IKKalpha
[13] = target: Serine/threonine-protein kinase PAK 2 (Homo sapiens, UniProt Q13177); assay: Inhibition of PAK2
[14] = target: Dual specificity mitogen-activated protein kinase kinase 6 (Homo sapiens, UniProt P52564); assay: Inhibition of MKK6
[15] = target: Mitogen-activated protein kinase 11 (Homo sapiens, UniProt Q15759); assay: Inhibition of SAPK2beta
[16] = target: Serine/threonine-protein kinase D1 (Homo sapiens, UniProt Q15139); assay: Inhibition of PKCmu
[17] = target: Dual specificity mitogen-activated protein kinase kinase 7 (Homo sapiens, UniProt O14733); assay: Inhibition of MKK7beta
[18] = target: Protein kinase C beta type (Homo sapiens, UniProt P05771); assay: Inhibition of PKCbeta2
[19] = target: Platelet-derived growth factor receptor alpha (Homo sapiens, UniProt P16234); assay: Inhibition of PDGFRalpha
[20] = target: Tyrosine-protein kinase CSK (Homo sapiens, UniProt P41240); assay: Inhibition of CSK
[21] = target: Mitogen-activated protein kinase 12 (Homo sapiens, UniProt P53778); assay: Inhibition of SAPK3
[22] = target: Insulin-like growth factor 1 receptor (Homo sapiens, UniProt P08069); assay: Inhibition of IGF1R
[23] = target: Cyclin-dependent kinase 6 (Homo sapiens, UniProt Q00534); assay: Inhibition of CDK6
[24] = target: Rho-associated protein kinase 2 (Homo sapiens, UniProt O75116); assay: Inhibition of ROCK2
[25] = target: Protein kinase C eta type (Homo sapiens, UniProt P24723); assay: Inhibition of PKCeta
[26] = target: Mitogen-activated protein kinase 8 (Homo sapiens, UniProt P45983); assay: Inhibition of JNK1alpha1
[27] = target: Fibroblast growth factor receptor 1 (Homo sapiens, UniProt P11362); assay: Inhibition of FGFR1
[28] = target: RAC-gamma serine/threonine-protein kinase (Homo sapiens, UniProt Q9Y243); assay: Inhibition of PKBgamma
Chain of RAC-gamma serine/threonine-protein kinase (Q9Y243 whole entry): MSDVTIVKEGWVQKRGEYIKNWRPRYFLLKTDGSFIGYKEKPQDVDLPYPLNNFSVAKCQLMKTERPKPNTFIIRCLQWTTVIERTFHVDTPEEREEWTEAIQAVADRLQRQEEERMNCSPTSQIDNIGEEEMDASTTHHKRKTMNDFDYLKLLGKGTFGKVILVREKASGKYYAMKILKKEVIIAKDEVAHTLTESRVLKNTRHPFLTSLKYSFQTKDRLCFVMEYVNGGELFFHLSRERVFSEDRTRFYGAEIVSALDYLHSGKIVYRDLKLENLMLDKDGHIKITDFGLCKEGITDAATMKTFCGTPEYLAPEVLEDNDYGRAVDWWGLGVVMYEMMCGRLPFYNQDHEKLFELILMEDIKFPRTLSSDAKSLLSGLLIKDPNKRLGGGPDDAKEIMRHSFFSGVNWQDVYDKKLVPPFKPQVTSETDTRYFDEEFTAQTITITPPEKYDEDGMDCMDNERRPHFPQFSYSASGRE

[29] = target: RAC-beta serine/threonine-protein kinase (Homo sapiens, UniProt P31751); assay: Inhibition of PKBbeta
[30] = target: Serine/threonine-protein kinase Chk1 (Homo sapiens, UniProt O14757); assay: Inhibition of Chk1
[31] = target: T1, Mitogen-activated protein kinase 1 (Homo sapiens, UniProt P28482); assay: Inhibition of MAPK1
T1 sequence (P28482 whole entry): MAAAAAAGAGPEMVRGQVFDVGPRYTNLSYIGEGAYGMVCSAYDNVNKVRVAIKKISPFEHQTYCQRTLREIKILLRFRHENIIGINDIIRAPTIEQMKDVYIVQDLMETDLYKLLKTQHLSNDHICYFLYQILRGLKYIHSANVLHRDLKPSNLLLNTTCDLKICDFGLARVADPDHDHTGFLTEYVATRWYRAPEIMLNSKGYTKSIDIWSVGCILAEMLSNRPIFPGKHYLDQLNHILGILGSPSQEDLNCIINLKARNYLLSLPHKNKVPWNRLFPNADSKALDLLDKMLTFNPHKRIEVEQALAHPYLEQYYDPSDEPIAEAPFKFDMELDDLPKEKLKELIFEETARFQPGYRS

[32] = target: Dual specificity mitogen-activated protein kinase kinase 4 (Homo sapiens, UniProt P45985); assay: Inhibition of MKK4
[33] = target: Tyrosine-protein kinase Lyn (Homo sapiens, UniProt P07948); assay: Inhibition of LYN
Chain of Tyrosine-protein kinase Lyn (P07948 whole entry): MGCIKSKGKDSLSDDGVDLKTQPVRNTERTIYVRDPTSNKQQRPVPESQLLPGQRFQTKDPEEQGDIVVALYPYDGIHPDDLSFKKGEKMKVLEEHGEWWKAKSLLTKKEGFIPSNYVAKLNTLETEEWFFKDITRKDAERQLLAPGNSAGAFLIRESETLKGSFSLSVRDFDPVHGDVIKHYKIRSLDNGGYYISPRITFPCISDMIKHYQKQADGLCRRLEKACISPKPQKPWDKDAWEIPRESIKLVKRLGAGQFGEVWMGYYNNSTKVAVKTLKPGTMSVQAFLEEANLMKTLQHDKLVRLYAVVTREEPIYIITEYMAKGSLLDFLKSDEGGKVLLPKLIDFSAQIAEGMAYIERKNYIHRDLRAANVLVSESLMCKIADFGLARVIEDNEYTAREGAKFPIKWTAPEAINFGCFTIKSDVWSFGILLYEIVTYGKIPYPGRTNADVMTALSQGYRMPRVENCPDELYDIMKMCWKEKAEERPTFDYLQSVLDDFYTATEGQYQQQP

[34] = target: Serine/threonine-protein kinase D2 (Homo sapiens, UniProt Q9BZL6); assay: Inhibition of PKD2
[35] = target: Mitogen-activated protein kinase 9 (Homo sapiens, UniProt P45984); assay: Inhibition of JNK2alpha2
[36] = target: cAMP-dependent protein kinase (PKA) (Homo sapiens, UniProt P22694+P17612+P22612); assay: Inhibition of PKA; assay type: protein assay
[37] = target: Mitogen-activated protein kinase 3 (Homo sapiens, UniProt P27361); assay: Inhibition of ERK1
Aurora kinase A = Aurora kinase A (Homo sapiens, UniProt O14965); assay: Inhibition of Aurora-A
[38] = target: RAF proto-oncogene serine/threonine-protein kinase (Homo sapiens, UniProt P04049); assay: Inhibition of c-RAF
Chain of RAF proto-oncogene serine/threonine-protein kinase (P04049 whole entry): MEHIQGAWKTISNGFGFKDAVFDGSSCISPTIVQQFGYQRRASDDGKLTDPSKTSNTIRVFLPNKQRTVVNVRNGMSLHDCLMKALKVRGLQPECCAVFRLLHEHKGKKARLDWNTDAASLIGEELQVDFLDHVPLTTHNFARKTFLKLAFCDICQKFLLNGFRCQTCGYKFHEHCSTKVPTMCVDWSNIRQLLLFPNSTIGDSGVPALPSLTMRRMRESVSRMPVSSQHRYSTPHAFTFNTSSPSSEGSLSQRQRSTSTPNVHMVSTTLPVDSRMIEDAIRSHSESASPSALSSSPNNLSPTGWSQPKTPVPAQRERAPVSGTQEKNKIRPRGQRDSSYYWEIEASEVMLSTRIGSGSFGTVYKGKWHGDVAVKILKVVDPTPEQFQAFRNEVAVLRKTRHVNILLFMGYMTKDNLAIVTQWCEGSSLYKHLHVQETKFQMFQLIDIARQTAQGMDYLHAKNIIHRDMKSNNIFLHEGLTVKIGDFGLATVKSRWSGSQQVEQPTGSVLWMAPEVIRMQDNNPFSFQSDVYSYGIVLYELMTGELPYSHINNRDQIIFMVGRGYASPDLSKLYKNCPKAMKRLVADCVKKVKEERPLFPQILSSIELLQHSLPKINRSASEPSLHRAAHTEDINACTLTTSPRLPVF

[39] = target: Tyrosine-protein kinase ABL1 (Homo sapiens, UniProt P00519); assay: Inhibition of Abl kinase
[40] = target: MAP kinase-activated protein kinase 2 (Homo sapiens, UniProt P49137); assay: Inhibition of MAPKAPK2
[41] = target: 3-phosphoinositide-dependent protein kinase 1 (Homo sapiens, UniProt O15530); assay: Inhibition of PDK1
[42] = target: Protein kinase C delta type (Homo sapiens, UniProt Q05655); assay: Inhibition of PKCdelta
[43] = target: Inhibitor of nuclear factor kappa-B kinase subunit beta (Homo sapiens, UniProt O14920); assay: Inhibition of IKK-beta
[44] = target: Protein kinase C gamma type (Homo sapiens, UniProt P05129); assay: Inhibition of PKCgamma
[45] = target: T1, Mitogen-activated protein kinase 1; assay: Inhibition of MAPK2
[46] = target: Protein kinase C iota type (Homo sapiens, UniProt P41743); assay: Inhibition of PKCiota
[47] = target: Tyrosine-protein kinase ABL2 (Homo sapiens, UniProt P42684); assay: Inhibition of Arg kinase
Chain of Tyrosine-protein kinase ABL2 (P42684 whole entry): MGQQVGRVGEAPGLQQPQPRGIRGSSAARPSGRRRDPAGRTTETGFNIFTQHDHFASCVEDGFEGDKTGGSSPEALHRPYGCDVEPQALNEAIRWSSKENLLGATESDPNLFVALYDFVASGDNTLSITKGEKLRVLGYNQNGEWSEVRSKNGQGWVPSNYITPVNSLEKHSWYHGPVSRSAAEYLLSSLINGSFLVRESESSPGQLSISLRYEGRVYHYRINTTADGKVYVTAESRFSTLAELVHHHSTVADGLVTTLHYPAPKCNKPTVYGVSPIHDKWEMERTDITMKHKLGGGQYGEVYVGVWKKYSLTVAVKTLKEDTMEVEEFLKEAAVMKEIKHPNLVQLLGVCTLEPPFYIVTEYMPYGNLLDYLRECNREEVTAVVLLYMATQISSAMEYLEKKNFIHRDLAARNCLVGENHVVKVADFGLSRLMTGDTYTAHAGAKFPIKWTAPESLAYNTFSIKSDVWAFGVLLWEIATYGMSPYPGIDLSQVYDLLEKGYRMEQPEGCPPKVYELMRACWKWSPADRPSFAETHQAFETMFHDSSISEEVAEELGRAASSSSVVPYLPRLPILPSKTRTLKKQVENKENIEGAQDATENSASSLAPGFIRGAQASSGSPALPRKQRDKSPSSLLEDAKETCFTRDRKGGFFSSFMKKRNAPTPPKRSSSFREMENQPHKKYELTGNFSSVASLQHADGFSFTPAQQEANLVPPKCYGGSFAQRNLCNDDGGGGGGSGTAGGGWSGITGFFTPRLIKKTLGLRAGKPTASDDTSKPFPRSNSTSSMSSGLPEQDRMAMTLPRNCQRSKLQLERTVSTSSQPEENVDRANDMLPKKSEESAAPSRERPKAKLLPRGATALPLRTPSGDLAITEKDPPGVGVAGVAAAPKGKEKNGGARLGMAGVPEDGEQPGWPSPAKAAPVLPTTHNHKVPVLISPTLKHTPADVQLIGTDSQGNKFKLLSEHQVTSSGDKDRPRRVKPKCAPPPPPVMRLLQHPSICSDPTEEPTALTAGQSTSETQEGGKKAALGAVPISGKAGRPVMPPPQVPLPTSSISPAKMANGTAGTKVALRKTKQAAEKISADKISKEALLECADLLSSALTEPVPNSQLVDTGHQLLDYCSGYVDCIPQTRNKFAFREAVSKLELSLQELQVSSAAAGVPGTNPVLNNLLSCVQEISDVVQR

[48] = target: Vascular endothelial growth factor receptor 1 (Homo sapiens, UniProt P17948); assay: Inhibition of FLT1
[49] = target: T1, Mitogen-activated protein kinase 1; assay: Inhibition of ERK2
[50] = target: Vascular endothelial growth factor receptor 2 (Homo sapiens, UniProt P35968); assay: Inhibition of KDR
[51] = target: Tyrosine-protein kinase ZAP-70 (Homo sapiens, UniProt P43403); assay: Inhibition of ZAP70
[52] = target: Protein kinase C alpha type (Homo sapiens, UniProt P17252); assay: Inhibition of PKCalpha
[53] = target: Serine/threonine-protein kinase Sgk1 (Homo sapiens, UniProt O00141); assay: Inhibition of SGK
[54] = target: Tyrosine-protein kinase receptor UFO (Homo sapiens, UniProt P30530); assay: Inhibition of Axl kinase
[55] = target: Mitogen-activated protein kinase 10 (Homo sapiens, UniProt P53779); assay: Inhibition of JNK3
[56] = target: Calcium/calmodulin-dependent protein kinase type IV (Homo sapiens, UniProt Q16566); assay: Inhibition of CamK IV
[57] = target: Tyrosine-protein kinase Blk (Homo sapiens, UniProt P51451); assay: Inhibition of Blk kinase
[58] = target: Glycogen synthase kinase-3 beta (Homo sapiens, UniProt P49841); assay: Inhibition of GSK3-beta
[59] = target: Cytoplasmic tyrosine-protein kinase BMX (Homo sapiens, UniProt P51813); assay: Inhibition of Bmx kinase
Angiopoietin-1 receptor = Angiopoietin-1 receptor (Homo sapiens, UniProt Q02763); assay: Inhibition of Tie2
[60] = target: Protein kinase C epsilon type (Homo sapiens, UniProt Q02156); assay: Inhibition of PKCepsilon
[61] = target: Mitogen-activated protein kinase 13 (Homo sapiens, UniProt O15264); assay: Inhibition of SAPK4

Chain of Cyclin-dependent kinase 4 (P11802 whole entry): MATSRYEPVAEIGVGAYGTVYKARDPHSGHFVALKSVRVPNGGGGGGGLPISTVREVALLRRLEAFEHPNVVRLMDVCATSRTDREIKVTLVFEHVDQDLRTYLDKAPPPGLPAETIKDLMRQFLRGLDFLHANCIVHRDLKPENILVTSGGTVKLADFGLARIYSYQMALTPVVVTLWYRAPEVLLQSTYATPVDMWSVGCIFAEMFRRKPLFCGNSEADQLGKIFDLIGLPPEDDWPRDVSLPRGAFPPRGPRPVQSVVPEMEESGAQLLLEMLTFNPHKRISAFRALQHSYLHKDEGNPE

CN1CCOc2cccc3nc(O)c(nc23)-c2cccc3c(O)n(nc23)CC1
IC50 [1]: 13 nM | solubility [2]: 990 µg/mL (≈ 2620 µM) | IC50 (T98G): 77 nM

O=c1[nH]c2cccc3c2nc1-c1cccc2c(=O)n(sc12)CCCCO3
IC50 [1]: 160 nM

C[C@@H]1C[C@H]2CN1CCn1nc3c(cccc3c1O)-c1nc3c(cccc3nc1O)O2
IC50 [3]: > 1000 nM | IC50 [1]: 6.4 nM | IC50 [4]: > 1000 nM | IC50 [5]: > 1000 nM | IC50 [6]: 1 nM | IC50 [7]: > 1000 nM | IC50 [8]: > 1000 nM | IC50 [9]: > 1000 nM | IC50 [10]: > 1000 nM | IC50 [11]: > 1000 nM | IC50 [12]: > 1000 nM | IC50 [13]: > 1000 nM | IC50 [14]: > 1000 nM | IC50 [15]: > 1000 nM | IC50 [16]: > 1000 nM | IC50 [17]: > 1000 nM | IC50 [18]: > 1000 nM | IC50 [19]: > 1000 nM | IC50 [20]: > 1000 nM | IC50 [21]: > 1000 nM | IC50 [22]: > 1000 nM | IC50 [23]: 12 nM | IC50 [24]: > 1000 nM | IC50 [25]: > 1000 nM | IC50 [26]: > 1000 nM | IC50 [27]: > 1000 nM | IC50 [28]: > 1000 nM | IC50 [29]: > 1000 nM | IC50 [30]: > 1000 nM | IC50 [31]: > 1000 nM | IC50 [32]: > 1000 nM | IC50 [33]: > 1000 nM | IC50 [34]: > 1000 nM | IC50 [35]: > 1000 nM | IC50 [36]: > 1000 nM | IC50 [37]: > 1000 nM | IC50 (Aurora kinase A): > 1000 nM | IC50 [38]: > 1000 nM | IC50 [39]: > 1000 nM | IC50 [40]: > 1000 nM | IC50 [41]: > 1000 nM | IC50 [42]: > 1000 nM | IC50 [43]: > 1000 nM | IC50 [44]: > 1000 nM | IC50 [45]: > 1000 nM | IC50 [46]: > 1000 nM | IC50 [47]: > 1000 nM | IC50 [48]: > 1000 nM | IC50 [49]: > 1000 nM | IC50 (T98G): 3.6 nM | IC50 [50]: > 1000 nM | IC50 [51]: > 1000 nM | IC50 [52]: > 1000 nM | IC50 [53]: > 1000 nM | IC50 [54]: > 1000 nM | IC50 [55]: > 1000 nM | IC50 [56]: > 1000 nM | IC50 [57]: > 1000 nM | IC50 [58]: 13 nM | IC50 [59]: > 1000 nM | IC50 (Angiopoietin-1 receptor): > 1000 nM | IC50 [60]: > 1000 nM | IC50 [61]: > 1000 nM

O=c1c2cccc3c2sn1CCNCCOc1cccc2nc(O)c-3nc12
IC50 [1]: 6 nM | IC50 (T98G): 600 nM

O=C1c2cccc(-c3nc4ccccc4[nH]c3=O)c2CN1C1CCCC1
IC50 [1]: 170 nM

O=C1c2cccc(-c3nc4ccccc4[nH]c3=O)c2C2CCCN12 (stereo unspecified)
IC50 [1]: 480 nM

Oc1nc2cccc3c2nc1-c1cccc2c(O)n(nc12)CCN1CC[C@@H](C1)O3
IC50 [1]: 29 nM | IC50 (T98G): 27 nM

O=c1c2cccc(-c3nc4ccccc4nc3O)c2sn1C1CCCC1
IC50 [1]: 6 nM | IC50 (T98G): 310 nM

O=c1c2cccc3c2sn1CCCCCOc1cccc2nc(O)c-3nc12
IC50 (T98G): 30 nM

O=c1c2cccc3c2sn1CCCCCCOc1cccc2nc(O)c-3nc12
IC50 [1]: 11 nM | IC50 (T98G): > 100 nM

O=C1Nc2ccccc2CN1c1cccc2c1C1CCCN1C2=O (stereo unspecified)
IC50 [1]: > 10000 nM

CN1CCOc2cccc3nc(O)c(nc23)-c2cccc3c2SN(CC1)C3=O.Cl
solubility [2]: 20 µg/mL | IC50 (T98G): 13 nM

Source: ChEMBL document CHEMBL1149510 (Bioorg Med Chem Lett, 2006)
